The target in test [1] is T1, Mu-type opioid receptor (Homo sapiens, UniProt P35372). In words: Agonist activity at human MOR expressed in HEK293 cell membrane assessed as inhibition of forskolin-induced cAMP accumulation by liquid scintillation counting relative to control. Format: functional, cell membranes. Background: cAMP levels reflect the balance of adenylyl cyclase and phosphodiesterase activity.

Test [2] deals with T1, Mu-type opioid receptor. In words: Agonist activity at human MOR expressed in HEK293 cells assessed as stimulation of ERK1/2 phosphorylation at […] after 2 mins by Western blotting. In kind it is functional, cell-based. The gist of the method: (§1)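 HEK293 cells stably expressing the μ- or δ-opioid receptor, serum-starved 16 h, then exposed to ligand at 37 °C for the indicated times. Whole lysates run on 10% SDS-PAGE and immunoblotted for phospho-ERK1/2, with the blot reprobed for total ERK as loading control. Three independent experiments.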

The target of test [3] is T2, Delta-type opioid receptor (Homo sapiens, UniProt P41143). In words: Agonist activity at human DOR expressed in HEK293 cell membrane assessed as inhibition of forskolin-induced cAMP accumulation by liquid scintillation counting relative to control. In kind it is functional, cell membranes.
The species named for the next test is Rattus norvegicus. In words: Selectivity index, ratio of EC50 for rat brain DOR to EC50 for rat brain MOR by cAMP accumulation assay.
In test [4] the target is T3, Opioid receptors; mu and delta (Mus musculus, UniProt P42866+P32300). In words: Agonist activity at MOR/DOR in NMRI mouse spinal cord assessed as reduction in spinal cord network activity by electrophysiology assay. In kind it is functional. Put shortly:
(§2)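 Primary neuronal networks from frontal cortex or spinal cord grown on microelectrode array neurochips for 4 weeks to 3 months. Accumulating concentrations from 1 fM to 100 μM (nine steps), each recorded for 1 h at 37 °C, pH 7.4. Spike rate and burst duration taken from the last 30 min stable phase in 60 s bins. EC50 obtained by logistic dose-response fitting.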

Test [5] concerns the target T2, Delta-type opioid receptor. In words: Displacement of [3H]diprenorphine from human DOR expressed in HEK293 cell membrane by liquid scintillation counting. In kind it is cell membranes. Put shortly: (§3)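 Membranes (20 μg) from HEK293 cells stably expressing μ- or δ-OR incubated with [3H]diprenorphine (3.75 nM) for 45 min at 30 °C in 50 mM Tris-HCl pH 7.5, 100 mM NaCl, 10 mM MgCl2. Nonspecific binding defined with 10 μM naloxone. Bound ligand collected by GF/C filtration and counted by liquid scintillation.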
On the technique in general: Loss of bound radioactivity is the signal in a displacement assay; it reports binding, not function.

Test [6] concerns the target Mu-type opioid receptor (Rattus norvegicus, UniProt P33535). In words: Displacement of [3H]naloxone from MOR in rat brain homogenates by liquid scintillation counting. In kind it is tissue-based.
For test [7], the target named is T1, Mu-type opioid receptor. In words: Displacement of [3H]diprenorphine from human MOR expressed in HEK293 cell membrane by liquid scintillation counting. In kind it is cell membranes. Put shortly: as §3
Test [8] has as its target Delta-type opioid receptor (Rattus norvegicus, UniProt P33533). In words: Displacement of [3H]deltorphin2 from DOR in rat brain homogenates by liquid scintillation counting. In kind it is tissue-based.
Test [9] addresses T1, Mu-type opioid receptor. In words: Agonist activity at human MOR expressed in HEK293 cell membrane assessed as inhibition of forskolin-induced cAMP accumulation by liquid scintillation counting. Format: functional, cell membranes. Put shortly: (§4)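 HEK293 cells stably expressing the μ- or δ-opioid receptor, prelabelled for 24 h with [3H]adenine. Cells treated with ligand (10 fM to 10 μM or 1 pM to 10 μM) plus 50 μM forskolin for 30 min at 37 °C. Read-out is [3H]cAMP over total [3H]adenine nucleotides by scintillation counting, given as percent of forskolin-stimulated accumulation.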

In test [10] the target is T3, Opioid receptors; mu and delta. In words: Agonist activity at MOR/DOR in NMRI mouse frontal cortex assessed as reduction in spinal cord network activity by electrophysiology assay. In kind it is functional, tissue-based. The gist of the method: as §2
Test [11] addresses T2, Delta-type opioid receptor. In words: Agonist activity at human DOR expressed in HEK293 cells assessed as stimulation of ERK1/2 phosphorylation at 1 uM after 2 mins by Western blotting. Format: functional, cell-based. Put shortly:
as §1
For orientation: In western blotting, separated proteins are transferred to a membrane and probed.

In test [12] the target is Kappa-type opioid receptor (Homo sapiens, UniProt P41145). In words: Displacement of [3H]diprenorphine from human KOR expressed in HEK293 cell membrane by liquid scintillation counting. In kind it is cell membranes.
The target of test [13] is Opioid receptors; mu and delta (Mus musculus) (UniProt P42866+P32300). In words: Agonist activity at MOR/DOR in NMRI mouse frontal cortex or spinal cord networks assessed as reduction in spinal cord network activity by electrophysiology assay relative to gabapentin. Format: functional, tissue-based. Also on record: scale not given: the % may be the effect or the level left.

The species entered for the next test is Homo sapiens. In words: Selectivity index, ratio of Ki for human DOR to Ki for human MOR by radioligand displacement assay. The gist of the method: as §3
Test [14] has as its target T2, Delta-type opioid receptor. In words: Agonist activity at human DOR expressed in HEK293 cell membrane assessed as inhibition of forskolin-induced cAMP accumulation by liquid scintillation counting. Format: functional, cell membranes. Put shortly:
as §4

Test [15] has as its target T1, Mu-type opioid receptor. In words: Agonist activity at human MOR expressed in HEK293 cells assessed as stimulation of ERK1/2 phosphorylation at 1 uM after 2 mins by Western blotting. Format: functional, cell-based. The gist of the method:
as §1

The values that follow come from ChEMBL document CHEMBL2150869, “Superpotent [Dmt¹] dermorphin tetrapeptides containing the 4-aminotetrahydro-2-benzazepin-3-one scaffold with mixed μ/δ opioid receptor agonistic properties” (J Med Chem, 2011).

Activity calls are given as the source filed them. No cut-off for these calls is given here. Where a SMILES comes first, the peptide text is derived from it. [ ]: non-standard residue; d: D form. Dmt = Cc1cc(O)cc(C)c1C[C@H](N)C(=O)O; dNMeA = CN[C@H](C)C(=O)O; Sar = CNCC(=O)O

Sequence of Opioid receptors; mu and delta (Mus musculus) (P32300 whole entry, looked up): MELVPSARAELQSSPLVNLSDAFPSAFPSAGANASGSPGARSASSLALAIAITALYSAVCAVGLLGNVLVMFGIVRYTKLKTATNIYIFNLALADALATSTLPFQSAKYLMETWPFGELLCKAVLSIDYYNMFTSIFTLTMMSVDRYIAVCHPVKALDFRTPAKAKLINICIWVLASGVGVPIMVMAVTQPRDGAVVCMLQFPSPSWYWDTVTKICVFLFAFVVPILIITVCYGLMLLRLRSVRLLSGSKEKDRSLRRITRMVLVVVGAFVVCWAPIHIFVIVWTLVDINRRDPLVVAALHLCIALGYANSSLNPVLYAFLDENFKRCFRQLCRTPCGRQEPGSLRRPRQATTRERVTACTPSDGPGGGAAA
Sequence of Opioid receptors; mu and delta (Mus musculus) (P42866 whole entry, looked up): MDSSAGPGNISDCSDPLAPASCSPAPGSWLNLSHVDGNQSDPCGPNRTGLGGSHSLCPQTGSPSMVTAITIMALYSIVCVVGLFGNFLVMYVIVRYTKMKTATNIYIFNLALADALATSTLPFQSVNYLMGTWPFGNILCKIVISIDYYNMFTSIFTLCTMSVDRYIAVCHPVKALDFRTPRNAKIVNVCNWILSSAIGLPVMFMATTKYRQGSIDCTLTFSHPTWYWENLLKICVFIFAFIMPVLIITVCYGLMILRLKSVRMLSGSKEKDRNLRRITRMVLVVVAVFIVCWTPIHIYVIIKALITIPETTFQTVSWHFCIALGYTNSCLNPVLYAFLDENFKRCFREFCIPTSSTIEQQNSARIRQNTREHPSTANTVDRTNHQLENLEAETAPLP
Sequence of Kappa-type opioid receptor (P41145 whole entry): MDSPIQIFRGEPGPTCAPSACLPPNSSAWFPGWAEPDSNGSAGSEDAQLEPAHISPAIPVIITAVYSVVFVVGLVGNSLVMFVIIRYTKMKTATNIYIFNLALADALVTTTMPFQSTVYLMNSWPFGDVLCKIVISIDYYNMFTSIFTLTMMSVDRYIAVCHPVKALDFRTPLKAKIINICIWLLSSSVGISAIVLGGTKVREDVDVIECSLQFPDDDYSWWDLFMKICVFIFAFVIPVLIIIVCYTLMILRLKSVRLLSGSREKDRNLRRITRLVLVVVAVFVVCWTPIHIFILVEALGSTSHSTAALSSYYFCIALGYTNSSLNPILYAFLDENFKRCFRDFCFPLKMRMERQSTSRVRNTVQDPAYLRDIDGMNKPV
Sequence of Delta-type opioid receptor (Rattus norvegicus, UniProt P33533) (P33533 whole entry): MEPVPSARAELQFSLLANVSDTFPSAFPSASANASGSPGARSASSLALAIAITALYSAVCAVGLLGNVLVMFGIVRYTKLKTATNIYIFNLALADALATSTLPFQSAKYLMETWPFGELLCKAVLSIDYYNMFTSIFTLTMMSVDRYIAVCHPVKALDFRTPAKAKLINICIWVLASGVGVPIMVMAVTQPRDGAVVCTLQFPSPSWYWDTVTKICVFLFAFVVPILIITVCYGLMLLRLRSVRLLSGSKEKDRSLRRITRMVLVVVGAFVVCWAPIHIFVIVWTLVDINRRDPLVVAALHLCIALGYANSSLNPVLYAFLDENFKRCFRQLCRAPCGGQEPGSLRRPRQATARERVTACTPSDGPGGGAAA
T1 sequence (P35372 whole entry): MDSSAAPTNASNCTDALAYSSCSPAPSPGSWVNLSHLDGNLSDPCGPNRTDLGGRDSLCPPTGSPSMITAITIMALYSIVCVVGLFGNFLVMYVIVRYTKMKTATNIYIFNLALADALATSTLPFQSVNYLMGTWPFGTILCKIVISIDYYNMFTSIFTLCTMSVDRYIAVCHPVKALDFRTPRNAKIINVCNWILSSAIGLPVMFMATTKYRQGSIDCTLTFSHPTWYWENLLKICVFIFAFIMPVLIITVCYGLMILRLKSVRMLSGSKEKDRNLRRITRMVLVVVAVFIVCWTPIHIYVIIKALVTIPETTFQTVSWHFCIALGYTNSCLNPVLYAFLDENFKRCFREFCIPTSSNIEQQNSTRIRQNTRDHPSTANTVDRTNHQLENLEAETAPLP
Sequence of Mu-type opioid receptor (Rattus norvegicus, UniProt P33535) (P33535 whole entry): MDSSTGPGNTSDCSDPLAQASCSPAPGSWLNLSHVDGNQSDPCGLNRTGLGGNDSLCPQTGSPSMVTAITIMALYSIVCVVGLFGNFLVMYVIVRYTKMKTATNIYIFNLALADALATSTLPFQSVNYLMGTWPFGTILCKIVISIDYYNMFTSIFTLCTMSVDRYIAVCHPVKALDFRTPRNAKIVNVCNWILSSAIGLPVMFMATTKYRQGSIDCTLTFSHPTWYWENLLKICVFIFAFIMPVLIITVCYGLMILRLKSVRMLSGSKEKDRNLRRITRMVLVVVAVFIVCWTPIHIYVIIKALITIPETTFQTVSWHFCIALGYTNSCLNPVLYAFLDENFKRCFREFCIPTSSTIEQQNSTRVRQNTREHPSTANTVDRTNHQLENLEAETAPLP
T2 sequence (P41143 whole entry): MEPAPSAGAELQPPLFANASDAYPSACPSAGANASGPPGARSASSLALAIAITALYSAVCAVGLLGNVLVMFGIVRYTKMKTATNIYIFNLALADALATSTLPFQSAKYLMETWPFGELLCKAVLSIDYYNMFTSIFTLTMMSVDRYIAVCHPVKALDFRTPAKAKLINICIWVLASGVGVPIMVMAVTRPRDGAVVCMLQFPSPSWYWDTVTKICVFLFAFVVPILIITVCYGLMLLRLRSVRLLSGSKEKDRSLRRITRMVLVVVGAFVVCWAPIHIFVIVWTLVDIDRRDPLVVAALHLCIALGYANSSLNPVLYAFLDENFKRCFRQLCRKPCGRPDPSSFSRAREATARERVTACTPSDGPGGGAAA

One may read the Emax as the size of the effect at its maximum, as opposed to the concentration needed. By Ki is commonly meant the equilibrium dissociation constant of an inhibitor or competing ligand from its target. Usually IC50 stands for the concentration at which inhibition is half-maximal. In the case of `Cc1cc(O)cc(C)c1C[C@H](N)C(=O)N(C)[C@H](C)C(=O)N[C@H]1Cc2ccccc2CN(CC(N)=O)C1=O`, the Emax at Mu-type opioid receptor [1] turned out to be 72%; in test [3] it was 61%. In addition, the outcome (on Mu-type opioid receptor [2]; in test [11]) was Active. Further, in the test filed under Rattus norvegicus, the Ratio EC50 was found to be 9.2. For the same molecule, the EC50 in test [4] worked out at 1.3 nM; on Mu-type opioid receptor [9], 0.00174 nM; in test [10], 1.61 ×10⁻¹⁵ M; in test [14] it was 0.016 nM. Besides, the inhibition constant Ki in test [5] is 0.005 µM; on Mu-type opioid receptor [7] it was 0.0148 µM; in [12] it was more than 1000 µM. For the same molecule, the IC50 (at Mu-type opioid receptor [6]; in test [8]) was 0.00095 µM in each case. In test [13], the Activity was determined as 21%. Besides, in the test filed under Homo sapiens, the Ratio Ki turned out to be 0.34.
For the molecule `C[C@H](C(=O)N[C@H]1Cc2ccccc2CN(CC(N)=O)C1=O)N1Cc2cc(O)ccc2C[C@H](N)C1=O`, the Emax at Mu-type opioid receptor [1] is 78%; in test [3] it was 79%. In addition, the result (on Mu-type opioid receptor [2]; in [11]) was Active. Also, the results for the EC50 (in test [4]; on Mu-type opioid receptor [9]; in test [10]) were 6.7 nM, 5.17 nM and 5.67 ×10⁻⁷ M, respectively. Moreover, the Ki in [5] was 0.16 µM; at Mu-type opioid receptor [7], 2.7 µM; in test [12], more than 1000 µM. The IC50 is 0.0208 µM at Mu-type opioid receptor [6] and 0.0178 µM in test [8]. Moreover, the Activity in test [13] came out at 14%. Also, the Ratio Ki in the test listed under Homo sapiens came out at 0.059.
Consider `Cc1cc(O)cc(C)c1C[C@H](N)C(=O)N[C@H](C)C(=O)N[C@H]1Cc2ccccc2CN(CC(N)=O)C1=O`, for which the Emax at Mu-type opioid receptor [1] stood at 78%; in test [3], 66%. The Ratio EC50 in the test listed under Rattus norvegicus came out at 2.04. Also, the Ki in test [5] was 0.018 µM; on Mu-type opioid receptor [7], 0.17 µM; in test [12], more than 1000 µM. For the same molecule, the outcome (at Mu-type opioid receptor [15]; in [11]) was Active. For the same molecule, the figures for the EC50 (at Mu-type opioid receptor [9]; in test [14]) were 0.0832 nM and 0.17 nM, respectively. In addition, in the test filed under Homo sapiens, the Ratio Ki is 0.106.
As for `Cc1cc(O)cc(C)c1C[C@H](N)C(=O)N(C)[C@H](C)C(=O)N[C@@H](Cc1ccccc1)C(=O)N(C)CC(N)=O` (H-[Dmt][dNMeA]F[Sar]-NH2), the Emax came out at 71% on Mu-type opioid receptor [1] and 72% in test [3]. Moreover, in the test filed under Rattus norvegicus, the Ratio EC50 amounted to 55700. The EC50 is 2.87 ×10⁻¹⁰ M in test [4], 0.079 nM at Mu-type opioid receptor [9], 1.29 ×10⁻¹³ M in test [10] and 4400 nM in [14]. Moreover, the Ki was 0.13 µM in test [5], 0.06 µM on Mu-type opioid receptor [7] and more than 1000 µM in [12]. Also, the outcome (at Mu-type opioid receptor [15]; in test [11]) was Active. In addition, the IC50 amounted to 0.0003 µM on Mu-type opioid receptor [6] and 0.0049 µM in [8]. The Activity in test [13] was found to be 1%. Besides, the Ratio Ki in the test listed under Homo sapiens was found to be 2.2.
In the case of `C[C@H](C(=O)N[C@@H](Cc1ccccc1)C(=O)N(C)CC(N)=O)N(C)C(=O)[C@@H](N)Cc1ccc(O)cc1` (H-Y[dNMeA]F[Sar]-NH2), the Emax is 77% at Mu-type opioid receptor [1] and 74% in test [3]. For the same molecule, the Ratio EC50 in the test filed under Rattus norvegicus amounted to 293. Further, the EC50 came to 1060 nM in [4], 3.28 nM at Mu-type opioid receptor [9], 5 ×10⁻¹² M in test [10] and 960 nM in test [14]. Besides, the figures for the inhibitory constant (Ki) (in test [5]; on Mu-type opioid receptor [7]; in test [12]) were more than 10 µM, 1.1 µM and more than 1000 µM, respectively. Moreover, the outcome (at Mu-type opioid receptor [15]; in [11]) was Active. The IC50 is 0.0281 µM on Mu-type opioid receptor [6] and 0.0071 µM in test [8]. The Activity in test [13] amounted to 3%.
